A selection: hits, their analogues and other compounds. The true share with any hit is near 2.3%.
CHT PAM – allosterically activates the human high affinity choline transporter; Q9GZV3; CHT-expressing cells, membrane potential dye, choline EC20; hits give high values; LV-AA mutant CHT in HEK293 cells; B-score at 10 µM; actives 0.49% (n = 310,000); AID 488977;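 active = initial fluorescence not abnormally high and integrated response B-score, plate-corrected, over 3 SD above library mean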
NR2E3 ag-1 – agonists of human NR2E3 nuclear receptor; CHO-S Gal4-NCOR/VP16-NR2E3 two-hybrid, luciferase; Q9Y5X4; actives 0.35% (n = 360,000); inhibition of corepressor binding, % at 3.98 µM; AID 602229;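 active = inhibition above the mean of all tested compounds plus 3 SD, cut at about 70% in these data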;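 note: 0% = DMSO with NR2E3 transfected cells and 100% = cells lacking NR2E3 construct; higher means lower luciferase signal from less NR2E3 corepressor binding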
GalR3 antagonist – antagonists of human GalR3; HEK293 GalR3-CNG cAMP membrane potential fluorescence; galR3 body fused to GalR1 C-terminus; O60755; inhibition, % at 3 µM; actives 0.44% (n = 360,000);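 active = inhibition above the screen-wide average plus 3 SD, cut at about 13% in these data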;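 note: forskolin and galanin both at EC90 stimulate the cells; cAMP rise reported by CNG channel membrane potential dye signal; 0% = forskolin plus galanin with DMSO and 100% = forskolin alone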
Target sequence (O60755 1-299 limits assumed): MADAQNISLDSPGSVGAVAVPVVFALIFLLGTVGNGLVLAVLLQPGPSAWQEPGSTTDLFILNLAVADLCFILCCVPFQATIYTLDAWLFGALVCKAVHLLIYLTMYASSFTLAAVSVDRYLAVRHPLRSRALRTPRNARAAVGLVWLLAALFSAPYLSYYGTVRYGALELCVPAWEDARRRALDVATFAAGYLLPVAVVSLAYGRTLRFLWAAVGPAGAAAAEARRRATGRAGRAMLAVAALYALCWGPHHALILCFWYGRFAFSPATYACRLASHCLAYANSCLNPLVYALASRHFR
COUP-TFII inh – blocks human COUP-TFII nuclear receptor. AID 686940. inhibition, % at 8.6 µM. P24468. actives 0.7% (n = 370,000). HEK293T NGFI-A luciferase reporter, luminescence;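 active = inhibition above a per-plate cutoff, mean inhibition of test wells between control levels plus 3 SD, cut at about 38% in these data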;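 note: cells cotransfected with COUP-TFII expression vector driving the NGFI-A reporter; 0% = median of COUP-TF2 test wells and 100% = reporter-only cells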
Target sequence (P24468 whole entry, looked up): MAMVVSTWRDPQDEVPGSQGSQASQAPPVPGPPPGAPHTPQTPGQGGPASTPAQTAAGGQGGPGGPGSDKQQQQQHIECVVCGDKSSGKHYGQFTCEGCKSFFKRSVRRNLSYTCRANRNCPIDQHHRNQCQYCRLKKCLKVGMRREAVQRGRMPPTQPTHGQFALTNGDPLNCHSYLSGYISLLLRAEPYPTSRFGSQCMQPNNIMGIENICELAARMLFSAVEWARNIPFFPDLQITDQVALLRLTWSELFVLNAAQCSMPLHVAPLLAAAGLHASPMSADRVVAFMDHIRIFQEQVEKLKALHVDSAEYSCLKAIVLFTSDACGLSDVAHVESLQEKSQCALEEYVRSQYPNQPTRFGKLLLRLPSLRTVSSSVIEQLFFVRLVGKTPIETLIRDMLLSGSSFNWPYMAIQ
NR2E3 ag-2 – NR2E3 (human) agonism. inhibition of corepressor binding, % at 4.78 µM. GST-NR2E3/biotin-RetCOR TR-FRET, 1536-well. AID 2300. actives 0.12% (n = 320,000);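 active = percent inhibition above the cutoff of mean plus 3 SD of all tested compounds, set per screening campaign, cut at about 20% in these data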;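 note: 0% = DMSO wells and 100% = biotin wells as full block of FRET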
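Material – GST-tagged NR2E3 plus biotinylated RetCOR corepressor · Quantity – NR2E3 fusion 1.35 nM · Times – 5 h incubation at 4 °C · Medium – pH 7.5 Tris-based buffer · Technique – TR-FRET, Eu(K)-anti-GST donor, streptavidin-D2 acceptor, ex 340, em 617/671 nm · Benchmarks – high control biotin, low control 0.6% DMSO · Format – 1536-well plates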
CHT inh – inhibits the human high affinity choline transporter | CHT-expressing cells, membrane potential dye, choline response; hits give low values | B-score at 10 µM | actives 0.86% (n = 310,000) | AID 488975;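 active = B-score over 3 SD under the library average, and starting fluorescence ratio not unusually high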;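 note: choline stimulus applied at its EC90 after an EC20 pre-addition; B-score computed on integrated fluorescence ratio after choline addition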
CHT block conf – human CHT inhibition, confirmatory screen; CHT activity remaining % of control (hits give low values), % at 10 µM; CHT-expressing cells, choline membrane potential dye; LV-to-AA substituted CHT, HEK293 cells; AID 493221; shares compounds with CHT inh; actives 70% (n = 2,400);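 active = choline transporter activity left, mean of duplicates at 10 µM, below buffer-only control mean minus 3 SD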;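 note: depolarization triggered by choline at its EC90 following an EC20 pre-addition; 0% = hemicholinium-3 full block and 100% = buffer-only control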
HEK293 CHT ctr – counter-screen for CHT inhibitors: effect in parental HEK293 cells. shares compounds with CHT inh. membrane potential dye, choline response; active = decrease or increase beyond buffer ±3SD. membrane potential ratio readout (active if shifted either direction beyond buffer ±3SD; no single direction) at 10 µM. actives 4% (n = 2,400). AID 493222;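 note: parental cells lack the transporter so any hit is non-specific; ratio is peak minus trough fluorescence over baseline after EC90 choline challenge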
An asterisk follows results filed as active; i = inactive; · = no result given.

SMILES | CHT PAM | NR2E3 ag-1 | GalR3 antagonist | COUP-TFII inh | NR2E3 ag-2 | CHT inh | CHT block conf | HEK293 CHT ctr
CCCCN(Cc1ccccc1)S(=O)(=O)c1ccc2c(c1)n(C)c(=O)c(=O)n2C | i | 13.5 | -2.5 | -4.2 | 1.0 | i | · | ·
O=C(CSc1nnc(Cc2ccsc2)o1)c1ccccc1 | i | -18.2 | -6.5 | -27.7 | 1.5 | -5.2* | 69.7%* | i
COc1ccc(CCN(C)C(=O)c2ccc(COc3ccccc3)o2)cc1OC | i | 18.5 | 0.5 | -18.8 | 0.7 | -6.93* | 54.5%* | i
CC(C)(C)NC(=O)c1ccc(COc2ccccc2Br)o1 | i | 3.0 | -1.3 | -8.2 | -2.4 | -6.26* | i | i
COc1cc(OC)c2c(-c3ccccc3)cc(=O)oc2c1C(CCN1CCCC(C)C1)c1ccc(N(C)C)cc1 (stereo not given) | i | 22.3 | -4.6 | 13.9 | -0.4 | -5.96* | 53.5%* | i
Cc1oc(-c2ccc(Cl)cc2)nc1CS(=O)CC(=O)NC(C)c1ccccc1 (stereo not given) | i | 8.9 | -3.7 | -2.2 | 1.3 | -6.46* | 39.3%* | i
CN(CCc1ccccc1)C(=O)c1ccc2c(c1)ncn2C1CCCCC1 | · | · | · | -2.8 | · | · | · | ·
CCOC(=O)[C@@]12CCC3=C1N(CCC3)C(=O)[C@H](CC(=O)N1CCN(C(=O)C3CC3)CC1)C2 | · | · | · | -13.2 | · | · | · | ·
CCn1c(=O)cc(SCC(=O)NCc2ccc(C)o2)c2ccccc21 | i | -156.0 | -3.3 | -47.5 | 1.3 | -5.08* | i | i
CCCCc1ccc(-c2noc(CCC(=O)NCC)n2)cc1 | · | · | · | 31.5 | · | · | · | ·
O=C(c1cc(Cl)cc(Cl)c1)N1CC[C@H]2[C@H](CCCN2Cc2cc(F)cc(F)c2)C1 | · | · | · | 18.5 | · | · | · | ·
COc1ccc(-c2csc(NC(=O)c3ccccc3F)n2)cc1 | i | -97.0 | -9.0 | 8.8 | -1.1 | i | · | ·
Cc1ccc(C(=O)N/C(=C\C=C\c2ccccc2)C(=O)NCc2ccco2)cc1 | i | -3.0 | -2.9 | -15.5 | -6.0 | -6.59* | 53.6%* | i
COC(=O)C1CN(Cc2cn(Cc3ccc(OC)cc3)nn2)CCS(=O)(=O)N1Cc1ccc(C)cc1 (stereo not given) | · | · | · | -1.1 | · | · | · | ·
O=C(O)c1[nH]c2ccc(Cl)cc2c1CC(=O)N1CCN(c2ccccc2)CC1 | i | -6.3 | 0.6 | 7.4 | 1.9 | -7.63* | 36.5%* | i
CCCCc1cc(=O)oc2cc(O)cc(O)c12 | i | -29.1 | -7.0 | 16.2 | 0.4 | -7.91* | 39.8%* | i
NC(N)=N/N=C/c1ccc(Cl)c(Cl)c1 | i | -4.9 | -0.7 | 2.0 | -2.4 | -5.42* | 41.4%* | i
O=c1c2ccccc2[nH]c(=S)n1CCN1CCCC1 | i | 3.5 | -5.4 | 4.1 | 0.6 | -6.97* | 21.3%* | i
COc1cc(/C=C2\C(=N)N3N=C(S(C)(=O)=O)SC3=NC2=O)ccc1OS(=O)(=O)c1ccccc1 | i | · | · | · | 5.8 | i | · | ·
COc1ccc(NC(=O)NC2CCN(S(=O)(=O)c3ccc(F)cc3)CC2)cc1OC | · | · | · | -8.0 | · | · | · | ·
O=c1oc2ccccc2c(Cl)c1CN1CCCCC1 | i | 1.7 | -9.0 | -5.5 | -1.3 | -6.86* | 31.0%* | i
N#C/C(=C(/O)CCl)c1nc(-c2ccccc2)cs1 | i | -37.0 | 7.1 | -12.2 | 1.0 | -8.41* | -31.8%* | i
COc1ccc(OC)c(S(=O)(=O)N2CCC(C(=O)NCc3cccs3)CC2)c1 | · | · | · | 2.3 | · | · | · | ·
O=C(CSc1nnc(-c2ccccc2)n1-c1ccc(Cl)cc1)NN=Cc1c[nH]c2ccccc12 | · | · | · | -0.1 | · | · | · | ·
COc1cc(OC)c2c(-c3ccccc3)cc(=O)oc2c1C(CCN1CCOCC1)c1ccc2c(c1)OCO2 (stereo not given) | · | 2.1 | 4.8 | -9.8 | · | · | · | ·
SMILES | CHT PAM | NR2E3 ag-1 | GalR3 antagonist | COUP-TFII inh | NR2E3 ag-2 | CHT inh | CHT block conf | HEK293 CHT ctr
Cc1cc(C)cc(CC(Cc2nc3ccccc3[nH]2)c2nc3ccccc3[nH]2)c1 (stereo not given) | i | 6.0 | -4.9 | 18.1 | 1.2 | -8.66* | 54.1%* | i
O=C(c1cccc(Oc2ccc([N+](=O)[O-])cc2Cl)c1)N1CCCCC1 | i | 2.2 | 0.2 | 8.7 | 4.3 | -7.37* | 47.5%* | i
COc1cc(OC)c2c(-c3ccccc3)cc(=O)oc2c1C(CCN1CCCC1)c1ccc2c(c1)OCO2 (stereo not given) | i | -3.6 | -5.6 | -60.7 | 0.3 | -6.49* | 49.5%* | i
N#Cc1ccc(Cn2ccc3ccc(-c4ccc5ccn(C(=O)C6CCCCC6)c5c4)cc32)cc1 | · | · | · | 10.4 | · | · | · | ·
COc1cccc(OCc2nc3ccccc3[nH]2)c1 | i | -88.6 | 0.1 | -26.0 | 2.4 | i | · | ·
Cn1ncc2c(N3CCC(Cc4ccccc4)CC3)ncnc21 | i | 27.6 | -5.0 | 14.4 | 0.4 | -6.64* | 65.7%* | i
O=c1oc2ccccc2c(N2CCCC2)c1CN1CCCC1 | i | -8.2 | -2.5 | -6.9 | 1.4 | i | · | ·
O=C(CCCSc1nnc(-c2cccs2)n1CC1CCCO1)c1ccccc1 (stereo not given) | i | -2.5 | -2.9 | 17.0 | -0.4 | -5.51* | i | -8.65*
Cc1nnc(SCCn2c(N3CCC(Cc4ccccc4)CC3)nc3c2c(=O)[nH]c(=O)n3C)s1 | i | · | · | · | -2.1 | i | · | ·
CCCN(CCC)c1nc(N(CCC)CCC)[nH]c(=O)n1 | i | -19.3 | -5.8 | -6.6 | 4.0 | -5.09* | 64.1%* | i
CCN(CC)C(=S)SCC(=O)Nc1ccc(S(N)(=O)=O)cc1 | i | 5.0 | -5.0 | -20.3 | 4.7 | -5.58* | i | i
COc1ccc2c(c1)c(C(O)CN1CCN(Cc3ccc4c(c3)OCO4)CC1)c(C)n2C (stereo not given) | i | -30.6 | 3.0 | -0.7 | 3.6 | i | · | ·
CN1CCN(CCNC(=O)c2ccc3nc(-c4ccc(F)cc4)c(-c4ccc(F)cc4)nc3c2)CC1 | i | -20.6 | -2.4 | -1.6 | 2.0 | -11.6* | 8.4%* | i
O=C(Nc1nc(-c2ccccc2)cs1)C1CCCN(S(=O)(=O)c2cccc([N+](=O)[O-])c2)C1 (stereo not given) | i | 7.1 | -7.4 | 17.4 | 3.2 | i | · | ·

Screens (PubChem)
